{"source": "ChEMBL document CHEMBL3525985", "about": "“Regiospecificity and stereospecificity of human UDP-glucuronosyltransferases in the glucuronidation of estriol, 16-epiestriol, 17-epiestriol, and 13-epiestradiol” (Drug Metab Dispos, 2013)", "type_in_all_cases": "ADME", "key": {"[1]": {"molecular_target": "T1, UDP-glucuronosyltransferase 2A1 (Homo sapiens, UniProt P0DTE4)", "T1 sequence (P0DTE4 whole entry)": "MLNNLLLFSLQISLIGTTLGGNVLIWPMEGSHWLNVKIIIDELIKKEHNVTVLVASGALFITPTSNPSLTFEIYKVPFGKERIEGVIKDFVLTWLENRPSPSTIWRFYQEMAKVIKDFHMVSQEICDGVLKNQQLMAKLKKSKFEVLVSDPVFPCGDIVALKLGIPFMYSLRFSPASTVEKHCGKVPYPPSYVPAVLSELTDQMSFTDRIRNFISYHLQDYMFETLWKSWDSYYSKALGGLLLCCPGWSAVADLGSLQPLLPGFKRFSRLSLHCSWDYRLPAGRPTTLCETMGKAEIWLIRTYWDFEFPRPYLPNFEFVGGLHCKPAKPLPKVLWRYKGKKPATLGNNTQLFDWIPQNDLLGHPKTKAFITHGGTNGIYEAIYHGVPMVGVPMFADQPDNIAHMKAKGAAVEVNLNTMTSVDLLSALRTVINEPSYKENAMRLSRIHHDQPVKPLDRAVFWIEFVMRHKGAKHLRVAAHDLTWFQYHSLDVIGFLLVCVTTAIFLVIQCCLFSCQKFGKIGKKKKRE", "assay": "Drug metabolism assessed as recombinant human C-terminal His-tagged UGT2A1-mediated estriol-16-glucuronide formation after 15 to 60 mins by Michaelis-Menten equation analysis in presence of UDPGA", "conditions": "recombinant enzyme"}, "[2]": {"molecular_target": "T2, UDP-glucuronosyltransferase 2B15 (Homo sapiens, UniProt P54855)", "T2 sequence (P54855 whole entry)": "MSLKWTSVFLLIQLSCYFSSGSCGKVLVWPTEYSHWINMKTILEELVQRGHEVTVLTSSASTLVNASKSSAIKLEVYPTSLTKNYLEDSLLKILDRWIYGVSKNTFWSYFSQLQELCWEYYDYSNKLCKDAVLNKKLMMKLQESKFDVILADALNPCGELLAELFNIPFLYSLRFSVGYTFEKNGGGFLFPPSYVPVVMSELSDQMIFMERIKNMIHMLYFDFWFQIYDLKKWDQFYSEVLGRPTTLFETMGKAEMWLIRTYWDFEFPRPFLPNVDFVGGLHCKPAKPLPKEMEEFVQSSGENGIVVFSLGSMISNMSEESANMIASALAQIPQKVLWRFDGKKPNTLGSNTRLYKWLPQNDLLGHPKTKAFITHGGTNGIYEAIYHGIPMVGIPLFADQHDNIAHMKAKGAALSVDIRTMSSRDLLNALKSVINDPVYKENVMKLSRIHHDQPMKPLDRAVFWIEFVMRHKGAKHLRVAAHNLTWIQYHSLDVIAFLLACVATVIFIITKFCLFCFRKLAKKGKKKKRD", "assay": "Drug metabolism assessed as recombinant human C-terminal His-tagged UGT2B15-mediated 13-epiestradiol-3-glucuronide/13-epiestradiol-17-glucuronide formation at 200 uM after 15 to 60 mins by HPLC analysis in presence of UDPGA", "conditions": "recombinant enzyme, in the assay text read “UGT2B15-mediated” for “C-terminal His-tagged UGT2B15-mediated”", "procedure,_shortened": "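UGT2B15 was a commercial enzyme without a His-tag, so rates were not normalized to expression. Screening used 200 μM substrate in triplicate, with membranes in 50 mM phosphate pH 7.4, 10 mM MgCl₂, 5 mM UDPGA and 10% DMSO. Incubation was 15–60 min at 37°C. The reaction was stopped with perchloric acid and analysed by HPLC. Controls lacked UDPGA.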"}, "[3]": {"molecular_target": "T3, UDP-glucuronosyltransferase 1A10 (Homo sapiens, UniProt Q9HAW8)", "T3 sequence (Q9HAW8 whole entry)": "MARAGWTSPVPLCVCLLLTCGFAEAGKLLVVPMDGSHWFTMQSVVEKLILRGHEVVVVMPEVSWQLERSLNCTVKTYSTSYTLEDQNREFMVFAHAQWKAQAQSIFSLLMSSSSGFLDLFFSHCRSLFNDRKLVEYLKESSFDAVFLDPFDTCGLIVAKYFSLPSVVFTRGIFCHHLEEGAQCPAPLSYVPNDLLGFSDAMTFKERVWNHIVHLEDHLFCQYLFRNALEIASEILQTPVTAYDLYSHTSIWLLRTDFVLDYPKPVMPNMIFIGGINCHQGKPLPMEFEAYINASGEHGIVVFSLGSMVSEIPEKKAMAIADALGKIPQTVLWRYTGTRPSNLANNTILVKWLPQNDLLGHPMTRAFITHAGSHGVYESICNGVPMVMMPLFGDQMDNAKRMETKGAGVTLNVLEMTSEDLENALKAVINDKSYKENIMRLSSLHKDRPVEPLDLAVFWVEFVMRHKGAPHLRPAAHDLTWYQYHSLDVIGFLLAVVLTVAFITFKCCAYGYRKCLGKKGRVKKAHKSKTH", "assay": "Drug metabolism assessed as recombinant human C-terminal His-tagged UGT1A10-mediated 17-epiestriol-3-glucuronide formation at 200 uM after 15 to 60 mins by HPLC analysis in presence of UDPGA", "conditions": "recombinant enzyme", "procedure,_shortened": "(§1)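 Screening at a single substrate concentration of 200 μM, in triplicate. The reaction used 5 or 50 µg of UGT-enriched insect cell membranes in 50 mM phosphate pH 7.4 with 10 mM MgCl₂ and 5 mM UDPGA, 10% final DMSO. Incubation was 15–60 min at 37°C. Perchloric acid stopped the reaction and supernatants were analysed by HPLC. Controls lacked UDPGA. Rates were normalized to relative UGT expression level.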"}, "[4]": {"molecular_target": "T1, UDP-glucuronosyltransferase 2A1", "assay": "Drug metabolism assessed as recombinant human C-terminal His-tagged UGT2A1-mediated 17-epiestriol-16-glucuronide formation at 200 uM after 15 to 60 mins by HPLC analysis in presence of UDPGA", "conditions": "recombinant enzyme", "procedure,_shortened": "as §1"}, "[5]": {"molecular_target": "T4, UDP-glucuronosyltransferase 1A1 (Homo sapiens, UniProt P22309)", "T4 sequence (P22309 whole entry)": "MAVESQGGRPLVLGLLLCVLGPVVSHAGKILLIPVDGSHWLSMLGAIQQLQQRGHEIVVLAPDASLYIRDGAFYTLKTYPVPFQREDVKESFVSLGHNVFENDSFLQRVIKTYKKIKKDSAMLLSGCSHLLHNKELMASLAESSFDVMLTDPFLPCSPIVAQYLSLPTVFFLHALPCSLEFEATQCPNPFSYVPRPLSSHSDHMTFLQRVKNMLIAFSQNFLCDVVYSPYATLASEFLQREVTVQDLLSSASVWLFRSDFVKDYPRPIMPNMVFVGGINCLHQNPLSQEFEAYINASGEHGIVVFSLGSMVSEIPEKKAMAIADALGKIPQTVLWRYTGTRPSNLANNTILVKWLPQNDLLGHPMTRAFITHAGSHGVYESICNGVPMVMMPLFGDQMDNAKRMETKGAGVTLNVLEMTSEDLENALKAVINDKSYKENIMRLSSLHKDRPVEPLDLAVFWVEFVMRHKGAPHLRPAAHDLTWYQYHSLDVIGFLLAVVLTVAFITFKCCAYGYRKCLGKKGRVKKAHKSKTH", "assay": "Drug metabolism assessed as recombinant human C-terminal His-tagged UGT1A1-mediated 17-epiestriol-3-glucuronide formation at 200 uM after 15 to 60 mins by HPLC analysis in presence of UDPGA", "conditions": "recombinant enzyme", "procedure,_shortened": "as §1"}}}
{"smiles": "C[C@]12CC[C@@H]3c4ccc(O)cc4CC[C@H]3[C@@H]1C[C@@H](O)[C@@H]2O", "note": "[ESTRIOL]", "values": [{"measurement": "Drug metabolism", "setting": "[1]", "result": 4, "unit": "pmol/min/mg"}]}
{"smiles": "C[C@@]12CC[C@@H]3c4ccc(O)cc4CC[C@H]3[C@@H]1CC[C@@H]2O", "values": [{"measurement": "Drug metabolism", "setting": "[2]", "result": "metabolite_detected"}]}
{"smiles": "C[C@]12CC[C@@H]3c4ccc(O)cc4CC[C@H]3[C@@H]1C[C@@H](O)[C@H]2O", "values": [{"measurement": "Drug metabolism", "setting": "[3]", "result": "metabolite_detected"}, {"measurement": "Drug metabolism", "setting": "[4]", "result": "metabolite_detected"}, {"measurement": "Drug metabolism", "setting": "[5]", "result": "metabolite_detected"}]}
